Calls of active or inactive are those of the source. The calls are words filed in the database; no cut-off is given here. Where a SMILES comes first, the peptide text is derived from it. The star is where a group is joined. Biotin = O=C1N[C@H]2[C@H](CS[C@H]2CCCCC(=O)*)N1; Stearoyl = CCCCCCCCCCCCCCCCCC(=O)*
Key:
[1] = test system: Influenza A virus (A/Wyoming/03/2003(H3N2)); assay: Binding affinity to Influenza A virus (A/Wyoming/03/2003 (H3N2)) hemagglutininin by avidin-biotin peroxidase complex method
Outline: (§1)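 HA was coated at 70 μg/mL overnight at 4 °C and blocked with 1% BSA/PBS. C-terminally biotinylated peptides (5-400 μM) were added for 2 h. After PBS washes, peroxidase-streptavidin was added for 1 h, and o-phenylenediamine colour was read as ΔA at 492 nm, in triplicate. Kd came from a Scatchard plot over 20-200 μM peptide.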

[2] = test system: Influenza A virus (A/New Caledonia/20/1999(H1N1)); assay: Binding affinity to Influenza A virus (A/New Caledonia/20/1999 (H1N1)) hemagglutininin by avidin-biotin peroxidase complex method; outline: as §1
[3] = Binding affinity to Influenza A virus (A/Wuhan/359/1995 (H3N2)) hemagglutininin by phage ELISA
Outline: (§2)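 Wells coated with target (HA, WGA or anti-GM3 antibody) were blocked with 1% BSA/TBS. Phage in TBS was added for 2 h, washed with TBST and reblocked with 5% BSA/TBS. Detection used anti-fd antibody then peroxidase anti-rabbit IgG, 1 h each, with o-phenylenediamine read as ΔA at 492 nm, in triplicate. Phage concentration came from A260. Kd was from a linear plot of ΔA against phage concentration.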

[4] = Binding affinity to wheat germ agglutinin by phage ELISA; design: species or system Triticum aestivum; outline: as §2
[5] = molecular target: Hemagglutinin (Influenza A virus (A/Puerto Rico/8/1934(H1N1)), UniProt P03452); assay: Binding affinity to Influenza A virus (A/Puerto Rico/8/34(H1N1)) hemagglutininin by phage ELISA; outline: as §2
Sequence of Hemagglutinin (Influenza A virus (A/Puerto Rico/8/1934(H1N1)), UniProt P03452) (P03452 18-342 limits assumed): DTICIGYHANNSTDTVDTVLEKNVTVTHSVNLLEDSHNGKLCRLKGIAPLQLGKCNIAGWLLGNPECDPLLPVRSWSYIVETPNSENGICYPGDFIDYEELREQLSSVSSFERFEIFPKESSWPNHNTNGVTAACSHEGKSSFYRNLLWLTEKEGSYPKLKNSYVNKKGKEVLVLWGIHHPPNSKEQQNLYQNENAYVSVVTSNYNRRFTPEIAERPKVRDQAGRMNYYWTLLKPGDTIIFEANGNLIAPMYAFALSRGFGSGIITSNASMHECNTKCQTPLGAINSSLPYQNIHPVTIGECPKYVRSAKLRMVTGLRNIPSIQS
Sequence of Hemagglutinin (Influenza A virus (A/Puerto Rico/8/1934(H1N1)), UniProt P03452) (P03452 344-565 limits assumed): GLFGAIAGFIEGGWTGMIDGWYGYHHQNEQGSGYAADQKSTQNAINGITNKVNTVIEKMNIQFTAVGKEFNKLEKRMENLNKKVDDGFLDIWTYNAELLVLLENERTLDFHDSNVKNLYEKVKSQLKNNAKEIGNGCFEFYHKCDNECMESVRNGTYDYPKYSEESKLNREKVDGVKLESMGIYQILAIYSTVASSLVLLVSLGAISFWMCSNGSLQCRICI

[6] = test system: Influenza A virus; assay: Antiviral activity against Influenza A virus (A/Puerto Rico/8/34(H1N1)) infected in MDCK cells after 48 hrs by plaque assay; type: functional, organism-based; conditions: A/Puerto Rico/8/1934(H1N1)
Outline: (§3)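 N-stearoyl peptides were serially diluted in PBS from a 2 mM stock and mixed with 50-200 pfu virus for 30 min at room temperature. The mixture was put on MDCK monolayers for 30 min at 37 °C under 5% CO2, then washed off. After 2 days, plaques were stained with crystal violet and counted. Inhibition was 100(1 - N/N0), n = 3, plotted against concentration.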

[7] = test system: H3N2 subtype; assay: Antiviral activity against Influenza A virus (A/Aichi/2/1968(H3N2)) infected in MDCK cells after 48 hrs by plaque assay; type: functional, organism-based; outline: as §3

| Molecule | IC50 [6] | IC50 [7] | further results |
| --- | --- | --- | --- |
| CSCC[C@H](NC(=O)[C@@H](NC(=O)[C@H](CCCNC(=N)N)NC(=O)[C@@H]1CCCN1C(=O)[C@H](C)NC(=O)[C@H](CCCNC(=N)N)NC(=O)[C@H](C)N)[C@@H](C)O)C(=O)N[C@H](C(=O)N[C@@H](Cc1cnc[nH]1)C(=O)N1CCC[C@H]1C(=O)N[C@@H](CCCCN)C(=O)N1CCC[C@H]1C(=O)N[C@@H](C)C(=O)N[C@@H](CCC(N)=O)C(=O)N1CCC[C@H]1C(=O)N[C@@H](CCCCNC(=O)CCCC[C@@H]1SC[C@@H]2NC(=O)N[C@@H]21)C(N)=O)C(C)C (H-ARAPRTMVHPKPAQPK(Biotin)-NH2) | – | – | Activity [1]: inactive; Activity [2]: inactive |
| H-IDIAFSSLALADISR-OH [IDIAFSSLALADISR] [listing 1 of 2 here] | – | – | Kd [3]: 0.013 µM; Kd [4]: 0.03 µM |
| H-IDIAFSSLALADISR-OH [IDIAFSSLALADISR] [listing 2 of 2 here] | – | – | Kd [5]: 0.019 µM |
| CCCCCCCCCCCCCCCCCC(=O)N[C@@H](C)C(=O)N[C@@H](CCCNC(=N)N)C(=O)N[C@@H](CC(C)C)C(=O)N[C@@H](CO)C(=O)N1CCC[C@H]1C(=O)N[C@H](C(=O)N[C@@H](CCSC)C(=O)N[C@H](C(=O)N[C@@H](Cc1cnc[nH]1)C(=O)N1CCC[C@H]1C(=O)N[C@@H](CC(N)=O)C(=O)NCC(=O)N[C@@H](C)C(=O)N[C@@H](CCC(N)=O)C(=O)N1CCC[C@H]1C(N)=O)C(C)C)[C@@H](C)O (Stearoyl-ARLSPTMVHPNGAQP-NH2) | > 1000 µM | – | – |
| CCCCCCCCCCCCCCCCCC(=O)N[C@H](C(=O)N[C@@H](Cc1cnc[nH]1)C(=O)N1CCC[C@H]1C(=O)N[C@@H](CCCCN)C(=O)N1CCC[C@H]1C(=O)N[C@@H](C)C(=O)N[C@@H](CCC(N)=O)C(=O)N1CCC[C@H]1C(N)=O)C(C)C (Stearoyl-VHPKPAQP-NH2) | 10 µM | 59 µM | – |
| CSCC[C@H](NC(=O)[C@@H](NC(=O)[C@H](CCCNC(=N)N)NC(=O)[C@@H]1CCCN1C(=O)[C@H](CC(C)C)NC(=O)[C@H](C)NC(=O)[C@H](C)N)[C@H](C)O)C(=O)N[C@H](C(=O)N[C@@H](Cc1cnc[nH]1)C(=O)N1CCC[C@H]1C(=O)N[C@@H](CCCCN)C(=O)N1CCC[C@H]1C(=O)N[C@@H](C)C(=O)N[C@@H](CCC(N)=O)C(=O)N1CCC[C@H]1C(=O)N[C@@H](CCCCNC(=O)CCCC[C@@H]1SC[C@@H]2NC(=O)N[C@@H]21)C(N)=O)C(C)C | – | – | Activity [1]: inactive; Activity [2]: inactive |
| CCCCCCCCCCCCCCCCCC(=O)N[C@@H](C)C(=O)N[C@@H](CCCNC(=N)N)C(=O)N[C@@H](CC(C)C)C(=O)N1CCC[C@H]1C(=O)N[C@@H](CCCNC(=N)N)C(=O)N[C@@H](CC(N)=O)C(=O)N[C@@H](CCSC)C(=O)N[C@H](C(=O)N[C@@H](Cc1cnc[nH]1)C(=O)N[C@@H](Cc1cnc[nH]1)C(=O)N[C@@H](CCCCN)C(=O)N[C@H](C(=O)N[C@@H](C)C(=O)N[C@@H](CCC(N)=O)C(=O)N1CCC[C@H]1C(N)=O)[C@@H](C)O)C(C)C (Stearoyl-ARLPRNMVHHKTAQP-NH2) | 15 µM | 6.2 µM | – |
| H-GRPPDSVFRSRGWLS-OH | – | – | Kd [3]: 0.0089 µM; Kd [5]: 0.011 µM; Kd [4]: 0.02 µM |
| CCCCCCCCCCCCCCCCCC(=O)N[C@H](C(=O)N[C@@H](CCCNC(=N)N)C(=O)N[C@@H](CC(C)C)C(=O)N1CCC[C@H]1C(=O)N[C@@H](CCCNC(=N)N)C(=O)N[C@H](C(=O)N[C@@H](CCSC)C(=O)N[C@@H](CC(C)C)C(=O)N[C@@H](Cc1cnc[nH]1)C(=O)N[C@@H](Cc1cnc[nH]1)C(=O)N[C@@H](CCCCN)C(=O)N1CCC[C@H]1C(=O)N[C@@H](C)C(=O)N[C@@H](CCC(N)=O)C(=O)N[C@@H](C)C(N)=O)[C@@H](C)O)[C@@H](C)O (Stearoyl-TRLPRTMLHHKPAQA-NH2) | 5.1 µM | 10 µM | – |
| CCCCCCCCCCCCCCCCCC(=O)N[C@@H](C)C(=O)N[C@@H](CCCNC(=N)N)C(=O)N[C@@H](CC(C)C)C(=O)N1CCC[C@H]1C(=O)N[C@@H](CCCNC(=N)N)C(=O)N[C@H](C(=O)N[C@@H](CCSC)C(=O)N[C@H](C(=O)N[C@@H](Cc1cnc[nH]1)C(=O)N1CCC[C@H]1C(=O)N[C@@H](CCCCN)C(=O)N1CCC[C@H]1C(=O)N[C@@H](C)C(=O)N[C@@H](CCC(N)=O)C(=O)N1CCC[C@H]1C(N)=O)C(C)C)[C@@H](C)O (Stearoyl-ARLPRTMVHPKPAQP-NH2) | 15 µM | 11 µM | – |
| CCCCCCCCCCCCCCCCCC(=O)N[C@@H](C)C(=O)N[C@@H](CCCNC(=N)N)C(=O)N[C@@H](CC(C)C)C(=O)N1CCC[C@H]1C(=O)N[C@@H](CCCNC(=N)N)C(=O)N[C@H](C(=O)N[C@@H](CC(C)C)C(=O)N[C@H](C(=O)N[C@@H](Cc1cnc[nH]1)C(=O)N1CCC[C@H]1C(=O)N[C@@H](CCCCN)C(=O)N[C@@H](Cc1cnc[nH]1)C(=O)N[C@@H](C)C(=O)N[C@@H](CCC(N)=O)C(=O)N[C@@H](C)C(N)=O)C(C)C)[C@@H](C)O (Stearoyl-ARLPRTLVHPKHAQA-NH2) | 13.5 µM | 7.6 µM | – |
| CCCCCCCCCCCCCCCCCC(=O)N[C@@H](C)C(=O)N[C@@H](CCCNC(=N)N)C(=O)N[C@@H](CC(C)C)C(=O)N1CCC[C@H]1C(=O)N[C@@H](CCCNC(=N)N)C(=O)N[C@H](C(=O)N[C@@H](CCSC)C(=O)N[C@H](C(N)=O)C(C)C)[C@@H](C)O (Stearoyl-ARLPRTMV-NH2) | 4.2 µM | 3 µM | – |
| CCCCCCCCCCCCCCCCCC(=O)N[C@@H](C)C(=O)N[C@@H](CCCNC(=N)N)C(=O)N[C@@H](CC(C)C)C(=O)N1CCC[C@H]1C(=O)N[C@@H](CCCNC(=N)N)C(=O)N[C@@H](CO)C(=O)N[C@@H](CCSC)C(=O)N[C@H](C(=O)N[C@@H](Cc1cnc[nH]1)C(=O)N[C@@H](Cc1cnc[nH]1)C(=O)N[C@@H](CCCCN)C(=O)N1CCC[C@H]1C(=O)N[C@@H](C)C(=O)N[C@@H](CCC(N)=O)C(=O)N1CCC[C@H]1C(N)=O)C(C)C (Stearoyl-ARLPRSMVHHKPAQP-NH2) | 22 µM | 8.9 µM | – |
| CCCCCCCCCCCCCCCCCC(=O)N[C@@H](CCCNC(=N)N)C(=O)N[C@H](C(=O)N[C@@H](CCSC)C(=O)N[C@H](C(=O)N[C@@H](Cc1cnc[nH]1)C(=O)N1CCC[C@H]1C(=O)N[C@@H](CCCCN)C(N)=O)C(C)C)[C@@H](C)O (Stearoyl-RTMVHPK-NH2) | > 100 µM | 11 µM | – |
| CSCC[C@H](NC(=O)[C@@H](NC(=O)[C@@H]1CCCN1C(=O)[C@H](CO)NC(=O)[C@H](CC(C)C)NC(=O)[C@H](CCCN=C(N)N)NC(=O)[C@H](C)N)[C@@H](C)O)C(=O)N[C@H](C(=O)N[C@@H](Cc1cnc[nH]1)C(=O)N1CCC[C@H]1C(=O)N[C@@H](CC(N)=O)C(=O)NCC(=O)N[C@@H](C)C(=O)N[C@@H](CCC(N)=O)C(=O)N1CCC[C@H]1C(=O)O)C(C)C | – | – | Kd [3]: 0.0086 µM; Kd [5]: 0.0078 µM; Kd [4]: 0.016 µM |
| H-GRVPVFGLSPLFKVE-OH | – | – | Kd [3]: 0.016 µM; Kd [5]: 0.0078 µM; Kd [4]: 0.019 µM |
| CCCCCCCCCCCCCCCCCC(=O)N[C@H](C(=O)N[C@@H](CCSC)C(=O)N[C@H](C(=O)N[C@@H](CCCNC(=N)N)C(=O)N1CCC[C@H]1C(=O)N[C@@H](CC(C)C)C(=O)N[C@@H](CCCNC(=N)N)C(=O)N[C@@H](C)C(N)=O)[C@@H](C)O)C(C)C (Stearoyl-VMTRPLRA-NH2) | > 100 µM | > 100 µM | – |
| CCCCCCCCCCCCCCCCCC(=O)N[C@@H](C)C(=O)N[C@@H](CCCNC(=N)N)C(=O)N[C@@H](CC(C)C)C(=O)N1CCC[C@H]1C(=O)N[C@@H](CCCNC(=N)N)C(N)=O (Stearoyl-ARLPR-NH2) | 1.6 µM | 1.9 µM | – |
| CCCCCCCCCCCCCCCCCC(=O)N[C@@H](C)C(=O)N[C@@H](CCCNC(=N)N)C(=O)N[C@@H](CC(C)C)C(=O)N1CCC[C@H]1C(=O)N[C@@H](CCCNC(=N)N)C(=O)N[C@H](C(=O)N[C@@H](CCSC)C(=O)N[C@H](C(=O)N[C@@H](Cc1cnc[nH]1)C(=O)N[C@@H](CO)C(=O)N[C@@H](CCCCN)C(=O)N1CCC[C@H]1C(=O)N[C@@H](C)C(=O)N[C@@H](CCC(N)=O)C(=O)N1CCC[C@H]1C(=O)O)C(C)C)[C@@H](C)O (Stearoyl-ARLPRTMVHSKPAQP-OH) | 41 µM | 6.8 µM | – |
| H-EPYGFIAFSRAAHSP-OH | – | – | Kd [3]: 0.02 µM; Kd [5]: 0.03 µM; Kd [4]: 0.03 µM |
| CCCCCCCCCCCCCCCCCC(=O)N[C@@H](C)C(=O)N[C@@H](CCCNC(=N)N)C(=O)N[C@@H](CC(C)C)C(=O)N1CCC[C@H]1C(=O)N[C@@H](CCCNC(=N)N)C(=O)N[C@H](C(=O)N[C@@H](CCSC)C(=O)N[C@H](C(=O)N[C@@H](Cc1cnc[nH]1)C(=O)N1CCC[C@H]1C(=O)N[C@@H](CCCCN)C(=O)N[C@H](C(=O)N[C@@H](C)C(=O)N[C@@H](Cc1cnc[nH]1)C(=O)N[C@@H](CCC(N)=O)C(N)=O)[C@@H](C)O)C(C)C)[C@@H](C)O (Stearoyl-ARLPRTMVHPKTAHQ-NH2) | 13 µM | 8 µM | – |

From ChEMBL document CHEMBL1155549, “Sialic acid-mimic peptides as hemagglutinin inhibitors for anti-influenza therapy” (J Med Chem, 2010)
